Reference: ChEMBL document CHEMBL2407059, “Discovery and characterization of carbamothioylacrylamides as EP2 selective antagonists” (ACS Med Chem Lett, 2013)
≈ marks a conversion by molar mass, not a printed value. Calls of active or inactive are those of the source. The rule behind the calls is not given here.

Columns and labels:
[1] = system: C6; assay: Cytotoxicity against rat C6 cells after 48 hrs; assay type: cell-based; conditions: c6, 48 h
Outline: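 C6G cells are incubated with compound for 48 h, then cell viability is measured and CC50 derived.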

[2] = molecular target: T1, Prostaglandin D2 receptor (Homo sapiens) (UniProt Q13258); assay: Antagonist activity at human DP1 receptor overexpressed in rat C6 cells assessed as inhibition of BW245C-induced cAMP accumulation incubated for 10 mins prior to BW245C addition measured after 40 mins by TR-FRET assay; assay type: functional, cell-based
T1 sequence (whole entry): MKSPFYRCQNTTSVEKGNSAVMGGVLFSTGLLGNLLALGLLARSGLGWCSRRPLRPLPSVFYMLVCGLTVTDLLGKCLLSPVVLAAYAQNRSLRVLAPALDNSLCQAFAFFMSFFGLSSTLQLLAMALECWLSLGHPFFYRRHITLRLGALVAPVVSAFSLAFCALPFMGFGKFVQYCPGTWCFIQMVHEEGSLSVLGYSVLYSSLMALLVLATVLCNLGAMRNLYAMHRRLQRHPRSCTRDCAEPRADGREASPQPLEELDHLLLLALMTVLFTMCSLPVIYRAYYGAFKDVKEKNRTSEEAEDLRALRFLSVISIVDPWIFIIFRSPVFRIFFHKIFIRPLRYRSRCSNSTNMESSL

[3] = molecular target: Prostacyclin receptor (Homo sapiens) (UniProt P43119); assay: Antagonist activity at human IP receptor overexpressed in rat C6 cells assessed as inhibition of iloprost-induced cAMP accumulation incubated for 10 mins prior to iloprost addition measured after 40 mins by TR-FRET assay; assay type: functional, cell-based
[4] = Metabolic stability in human liver microsomes assessed as compound remaining at 1 to 10 uM after 60 mins; assay type: ADME, Microsome; conditions: read-out: Stability
[5] = molecular target: Prostaglandin E2 receptor EP4 subtype (Homo sapiens) (UniProt P35408); assay: Antagonist activity at human EP4 receptor overexpressed in rat C6 cells assessed as inhibition of PGE2-induced cAMP accumulation incubated for 10 mins prior to PGE2 addition measured after 40 mins by TR-FRET assay; assay type: functional, cell-based
[6] = Metabolic stability in mouse liver microsomes assessed as compound remaining at 1 to 10 uM after 60 mins; assay type: ADME, Microsome; conditions: read-out: Stability
[7] = molecular target: Prostaglandin E2 receptor EP2 subtype (Mus musculus) (UniProt Q62053); assay: Inhibition of EP2 receptor-mediated mouse P388D1 macrophage activation assessed as inhibition of butaprost-induced IL-17 mRNA expression at 10 uM incubated for 1 hr prior to butaprost-challenge measured after 2 hrs by qRT-PCR analysis
Outline: (§1)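 P388D1 mouse macrophages pretreated 1 h with 10 μM antagonist or vehicle, then stimulated 2 h with EP2-selective agonist butaprost (10 μM). Inflammatory mediator mRNA quantified by qRT-PCR; n = 3–4, mean ± SEM, one-way ANOVA with post hoc Bonferroni test.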

[8] = system: Brain; assay: Drug uptake in C57BL/6 mouse brain at 10 mg/kg, po after 1 to 2 hrs; assay type: ADME, organism-based; parameters: dose 10 mg/kg, route oral; conditions: in vivo
Outline: (§2)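 Female C57BL/6 mice dosed 10 mg/kg by oral gavage or 5 mg/kg i.p. (10 mg/kg i.p. also examined for brain) in vehicle of 10% DMSO, 70% PEG400, 20% sterile water. Brain tissue collected at 1 and 2 h post-dose; brain-to-plasma ratio reported.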

[9] = molecular target: Beta-2 adrenergic receptor (Homo sapiens) (UniProt P07550); assay: Inhibition of beta2-adrenergic receptor (unknown origin) overexpressed in rat C6G cells up to 40 uM by TR-FRET assay; assay type: cell-based
[10] = molecular target: Prostaglandin E2 receptor EP2 subtype (Mus musculus) (UniProt Q62053); assay: Inhibition of EP2 receptor-mediated mouse P388D1 macrophage activation assessed as inhibition of butaprost-induced IL-23 mRNA expression at 10 uM incubated for 1 hr prior to butaprost-challenge measured after 2 hrs by qRT-PCR analysis; outline: as §1
[11] = system: Brain; assay: Drug uptake in C57BL/6 mouse brain at 10 mg/kg, ip after 1 hr; assay type: ADME, organism-based; parameters: dose 10 mg/kg, route intraperitoneal; conditions: in vivo; outline: as §2
[12] = Plasma concentration in C57BL/6 mouse at 5 mg/kg, ip after 30 mins; assay type: ADME, organism-based; parameters: dose 5 mg/kg, route intraperitoneal
Outline: (§3)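 Female C57BL/6 mice dosed 10 mg/kg by oral gavage or 5 mg/kg i.p. in 10% DMSO/70% PEG400/20% sterile water. Blood drawn at five time points from 0.5 to 8 h and processed to plasma. Compound concentration in plasma measured; n = 3 mice per time point, mean ± SEM.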

[13] = Inhibition of Staphylococcus aureus NadD
[14] = system: Brain; assay: Drug uptake in C57BL/6 mouse brain at 5 mg/kg, ip after 1 to 2 hrs; assay type: ADME, organism-based; parameters: dose 5 mg/kg, route intraperitoneal; conditions: in vivo; outline: as §2
[15] = molecular target: Prostaglandin E2 receptor EP2 subtype (Mus musculus) (UniProt Q62053); assay: Inhibition of EP2 receptor-mediated mouse P388D1 macrophage activation assessed as inhibition of butaprost-induced TNF-alpha mRNA expression at 10 uM incubated for 1 hr prior to butaprost-challenge measured after 2 hrs by qRT-PCR analysis; outline: as §1
[16] = molecular target: Prostaglandin E2 receptor EP2 subtype (Mus musculus) (UniProt Q62053); assay: Inhibition of EP2 receptor-mediated mouse P388D1 macrophage activation assessed as inhibition of butaprost-induced IL-6 mRNA expression at 10 uM incubated for 1 hr prior to butaprost-challenge measured after 2 hrs by qRT-PCR analysis; outline: as §1
[17] = system: Nucleic Acid; assay: Ratio of drug level in brain to plasma in C57BL/6 mouse at 10 mg/kg, ip; assay type: ADME, organism-based; parameters: dose 10 mg/kg, route intraperitoneal
Outline: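 Female C57BL/6 mice dosed 10 mg/kg i.p. Plasma prepared from blood, and brain tissue collected at 1 h. Brain-to-plasma concentration ratio calculated from the two levels.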

[18] = molecular target: Prostaglandin E2 receptor EP2 subtype (Mus musculus) (UniProt Q62053); assay: Inhibition of EP2 receptor-mediated mouse P388D1 macrophage activation assessed as inhibition of butaprost-induced COX-2 mRNA expression at 10 uM incubated for 1 hr prior to butaprost-challenge measured after 2 hrs by qRT-PCR analysis; outline: as §1
[19] = Aqueous solubility of the compound in PBS buffer at pH 7.0 by nephelometry; assay type: physicochemical
[20] = molecular target: Prostaglandin E2 receptor EP4 subtype (Homo sapiens) (UniProt P35408); assay: Inhibition of human EP4 receptor overexpressed in rat C6G cells up to 40 uM by TR-FRET assay; assay type: cell-based
[21] = molecular target: Prostaglandin E2 receptor EP2 subtype (Mus musculus) (UniProt Q62053); assay: Inhibition of EP2 receptor-mediated mouse P388D1 macrophage activation assessed as inhibition of butaprost-induced IL-12 mRNA expression at 10 uM incubated for 1 hr prior to butaprost-challenge measured after 2 hrs by qRT-PCR analysis
Outline: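 P388D1 macrophage line pretreated 1 h with test agent at 10 μM or vehicle, then stimulated with the EP2-selective agonist butaprost (10 μM) for 2 h. Inflammatory mediator mRNA quantified by qRT-PCR. n = 3–4, mean ± SEM, one-way ANOVA with post hoc Bonferroni test.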

[22] = molecular target: T2, Prostaglandin E2 receptor EP2 subtype (Homo sapiens, UniProt P43116); assay: Antagonist activity at human EP2 receptor overexpressed in rat C6 cells assessed as inhibition of PGE2-induced cAMP accumulation incubated for 10 mins prior to PGE2 addition measured after 40 mins by TR-FRET assay; assay type: functional, cell-based
[23] = molecular target: Prostaglandin E2 receptor EP2 subtype (Mus musculus) (UniProt Q62053); assay: Inhibition of EP2 receptor-mediated mouse P388D1 macrophage activation assessed as inhibition of butaprost-induced IL-1beta mRNA expression at 10 uM incubated for 1 hr prior to butaprost-challenge measured after 2 hrs by qRT-PCR analysis; outline: as §1
[24] = Plasma concentration in C57BL/6 mouse at 10 mg/kg, po after 30 mins; assay type: ADME, organism-based; parameters: dose 10 mg/kg, route oral; outline: as §3
[25] = molecular target: T2, Prostaglandin E2 receptor EP2 subtype; assay: Competitive antagonist activity at human EP2 receptor overexpressed in rat C6 cells by Schild plot analysis; assay type: cell-based

T2 sequence (P43116 whole entry): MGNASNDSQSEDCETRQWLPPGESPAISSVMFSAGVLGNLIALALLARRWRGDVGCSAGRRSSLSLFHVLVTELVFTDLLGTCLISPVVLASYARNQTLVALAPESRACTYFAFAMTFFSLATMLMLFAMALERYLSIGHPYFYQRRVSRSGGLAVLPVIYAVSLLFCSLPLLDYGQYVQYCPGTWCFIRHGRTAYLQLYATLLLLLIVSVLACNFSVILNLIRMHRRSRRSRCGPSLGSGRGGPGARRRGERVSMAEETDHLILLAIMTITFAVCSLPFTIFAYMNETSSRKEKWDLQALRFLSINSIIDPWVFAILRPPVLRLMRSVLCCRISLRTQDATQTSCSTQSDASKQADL
Chain of Prostaglandin E2 receptor EP2 subtype (Mus musculus) (Q62053 whole entry): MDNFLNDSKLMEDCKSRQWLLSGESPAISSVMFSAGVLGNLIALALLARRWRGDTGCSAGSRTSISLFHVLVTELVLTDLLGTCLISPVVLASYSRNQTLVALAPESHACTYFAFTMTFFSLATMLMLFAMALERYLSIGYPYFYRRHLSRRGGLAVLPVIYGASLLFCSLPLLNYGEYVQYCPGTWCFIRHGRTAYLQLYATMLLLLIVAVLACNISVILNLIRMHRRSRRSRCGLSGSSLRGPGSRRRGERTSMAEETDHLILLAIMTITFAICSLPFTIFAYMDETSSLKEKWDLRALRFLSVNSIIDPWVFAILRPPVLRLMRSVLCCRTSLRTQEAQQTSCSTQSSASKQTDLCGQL
Chain of Prostaglandin E2 receptor EP4 subtype (Homo sapiens) (P35408 whole entry): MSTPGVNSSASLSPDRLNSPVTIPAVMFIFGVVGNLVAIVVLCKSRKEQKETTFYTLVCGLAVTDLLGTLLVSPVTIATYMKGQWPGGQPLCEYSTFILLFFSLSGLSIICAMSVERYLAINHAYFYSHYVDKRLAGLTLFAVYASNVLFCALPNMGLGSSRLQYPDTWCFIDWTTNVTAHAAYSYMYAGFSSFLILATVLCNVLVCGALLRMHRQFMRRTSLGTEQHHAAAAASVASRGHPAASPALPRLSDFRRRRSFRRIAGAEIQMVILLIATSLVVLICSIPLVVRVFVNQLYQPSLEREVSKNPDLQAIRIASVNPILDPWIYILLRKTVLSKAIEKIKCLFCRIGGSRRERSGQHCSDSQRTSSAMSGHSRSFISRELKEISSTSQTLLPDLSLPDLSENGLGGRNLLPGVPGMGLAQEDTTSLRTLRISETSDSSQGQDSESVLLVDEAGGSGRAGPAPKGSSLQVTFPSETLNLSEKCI
Chain of Prostacyclin receptor (Homo sapiens) (P43119 whole entry): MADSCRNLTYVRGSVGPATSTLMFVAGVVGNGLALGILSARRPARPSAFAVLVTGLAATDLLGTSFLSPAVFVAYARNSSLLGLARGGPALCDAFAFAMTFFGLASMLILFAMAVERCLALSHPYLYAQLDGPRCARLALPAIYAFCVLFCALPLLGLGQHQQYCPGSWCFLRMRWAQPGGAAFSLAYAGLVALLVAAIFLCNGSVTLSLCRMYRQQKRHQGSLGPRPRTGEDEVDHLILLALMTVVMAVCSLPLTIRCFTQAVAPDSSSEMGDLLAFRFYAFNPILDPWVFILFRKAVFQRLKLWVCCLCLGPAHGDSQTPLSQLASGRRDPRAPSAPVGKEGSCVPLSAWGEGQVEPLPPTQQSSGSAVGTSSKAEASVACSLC
Chain of Beta-2 adrenergic receptor (Homo sapiens) (P07550 whole entry, looked up): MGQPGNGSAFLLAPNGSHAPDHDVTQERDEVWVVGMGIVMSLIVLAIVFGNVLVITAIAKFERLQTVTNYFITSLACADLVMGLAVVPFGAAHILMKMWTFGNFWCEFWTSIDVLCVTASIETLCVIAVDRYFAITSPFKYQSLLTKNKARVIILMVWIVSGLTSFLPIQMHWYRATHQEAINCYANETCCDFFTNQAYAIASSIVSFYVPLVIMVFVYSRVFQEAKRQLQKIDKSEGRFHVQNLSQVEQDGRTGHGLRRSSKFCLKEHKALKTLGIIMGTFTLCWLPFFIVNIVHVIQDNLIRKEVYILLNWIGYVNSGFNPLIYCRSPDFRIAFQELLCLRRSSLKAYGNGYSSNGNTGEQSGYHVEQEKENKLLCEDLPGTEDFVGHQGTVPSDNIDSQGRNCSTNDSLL

## CCc1nnc(NS(=O)(=O)c2ccc(NC(=S)NC(=O)/C=C/c3ccccc3)cc2)s1
[1]
  CC50: 370 µM
[2]
  Kb: 9.8 µM

## CCc1nnc(NS(=O)(=O)c2ccc(NC(=S)NC(=O)/C=C/c3cccs3)cc2)s1
[3]
  Kb: 2.26 µM
[1]
  CC50: 330 µM

## COc1cc(NS(=O)(=O)c2ccc(NC(=S)NC(=O)c3cccs3)cc2)nc(OC)n1
[3]
  Kb: 5.9 µM
[1]
  CC50: 258 µM
[2]
  Kb: 25.2 µM

## COc1cc(NS(=O)(=O)c2ccc(NC(=S)NC(=O)/C=C/c3ccc(F)cc3)cc2)ncn1
[4]
  remaining at 1 h, up to 10 µM: 40%
[1]
  CC50: 378 µM
[2]
  KB: inactive
[5]
  Kb: 18.2 µM
[6]
  remaining at 1 h, up to 10 µM: 40%

## CCc1nnc(NS(=O)(=O)c2ccc(NC(=S)NC(=O)/C=C/c3ccc(F)cc3)cc2)s1
[7]
  inhibition: Active
[8]
  Drug uptake: Not Active
[9]
  inhibition: inactive
[10]
  inhibition: Active
[11]
  Drug uptake: Active
[12]
  concentration at 0.5 h: 30 µM
[13]
  IC50: 4.5 µM
[14]
  Drug uptake: Not Active
[4]
  remaining at 1 h, up to 10 µM: 40%
[1]
  CC50: 326 µM
[15]
  inhibition: Active
[16]
  inhibition: Active
[6]
  remaining at 1 h, up to 10 µM: 40%
[17]
  BPR: 0.02
[18]
  inhibition: Active
[19]
  solubility kinetic: 71 µg/mL (≈ 144 µM)
[20]
  inhibition: inactive
[21]
  inhibition: Active
[22]
  IC50: 1.6 µM
  inhibition: Dose-dependent effect
[23]
  inhibition: Active
[24]
  concentration at 0.5 h: 12 µM

## COc1ccc(NS(=O)(=O)c2ccc(NC(=S)NC(=O)/C=C/c3ccc(C)cc3)cc2)nn1
[3]
  Kb: 0.36 µM
[1]
  CC50: 150 µM
[2]
  KB: inactive
[5]
  Kb: 20.5 µM
[25]
  Kb: 0.0133 µM

## COc1cc(NS(=O)(=O)c2ccc(NC(=S)NC(=O)c3sc4cc(F)ccc4c3Cl)cc2)nc(OC)n1
[3]
  Kb: 21 µM
[1]
  CC50: 96 µM
[2]
  Kb: 8.7 µM
[5]
  Kb: 0.7 µM
[25]
  Kb: 0.108 µM

## CCc1nnc(NS(=O)(=O)c2ccc(NC(=S)NC(=O)/C=C/c3ccc(OC)cc3)cc2)s1
[3]
  Kb: 0.36 µM
[1]
  CC50: 365 µM
[2]
  Kb: 46.6 µM
[5]
  Kb: 13 µM
[25]
  Kb: 0.0345 µM

## CCc1nnc(NS(=O)(=O)c2ccc(NC(=S)NC(=O)c3ccc(OC)cc3)cc2)s1
[3]
  Kb: 1.73 µM
[1]
  CC50: 186 µM
[2]
  Kb: 16.1 µM
